From ChEMBL document CHEMBL5344483, “Design and synthesis of novel chloropyridazine hybrids as promising anticancer agents acting by apoptosis induction and PARP-1 inhibition through a molecular hybridization strategy” (RSC Med Chem, 2024)
Calls of active or inactive are those of the source. The rule behind the calls is not given here.

Assays:
[1] = target: Poly [ADP-ribose] polymerase 1 (Homo sapiens, UniProt P09874); assay: Inhibition of PARP1 (unknown origin) by ELISA
A549 = assay: Anticancer activity against human A549 cells assessed as growth inhibition at 100 microg/mL by SRB assay relative to control; format: functional; settings: read-out: GI
Outline: (§1)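 Cells seeded at 3×10^3 per well and allowed to attach for 24 h. Treated with 100 µg/mL compound for 48 h, triplicate wells, with a 1% v/v DMSO vehicle control. Fixed in 20% TCA, stained with 0.4% SRB, and OD read at 570 nm. Survival fraction is treated OD/control OD.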

SK-BR-3 = assay: Anticancer activity against human SK-BR-3 cells assessed as growth inhibition at 100 microg/mL by SRB assay relative to control; format: functional; settings: read-out: GI; outline: as §1
HNO 97 cell line [2] = assay: Cytotoxicity against human HNO97 cells by SRB assay; format: functional, cell-based
Outline: (§2)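 Cells seeded at 3×10^3 per well and allowed to attach for 24 h. Exposed to […], 12.5, 25 and 50 µg/mL for 48 h, triplicate wells per concentration, with a 1% v/v DMSO vehicle. Fixed in 20% TCA, stained with 0.4% SRB, and OD read at 570 nm. IC50 from sigmoidal dose-response fit of survival fraction (treated/control OD).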

HNO 97 cell line [3] = assay: Anticancer activity against human HNO97 cells assessed as growth inhibition at 100 microg/mL by SRB assay relative to control; format: functional; settings: read-out: GI; outline: as §1
NCI-H460 = assay: Anticancer activity against human NCI-H460 cells assessed as growth inhibition at 100 microg/mL by SRB assay relative to control; format: functional; settings: read-out: GI; outline: as §1
HCT-116 = assay: Anticancer activity against human HCT-116 cells assessed as growth inhibition at 100 microg/mL by SRB assay relative to control; format: functional; settings: read-out: GI; outline: as §1
HeLa = assay: Anticancer activity against human HeLa cells assessed as growth inhibition at 100 microg/mL by SRB assay relative to control; format: functional; settings: read-out: GI; outline: as §1
Huh-7 = assay: Anticancer activity against human Huh-7 cells assessed as growth inhibition at 100 microg/mL by SRB assay relative to control; format: functional; settings: read-out: GI; outline: as §1
MDA-MB-231 = assay: Antiproliferative activity against human MDA-MB-231 cells assessed as reduction in cell growth by coomassie Brilliant Blue staining based analysis; format: functional
[4] = Cytotoxicity against human HSF (VGS) cells assessed as growth inhibition at 100 microg/mL by SRB assay relative to control; format: toxicity, cell-based; settings: at 100 µg/mL, read-out: GI
MDA-MB-468 [5] = assay: Anticancer activity against human MDA-MB-468 cells assessed as growth inhibition at 100 microg/mL by SRB assay relative to control; format: functional; settings: read-out: GI; outline: as §1
MDA-MB-468 [6] = assay: Cytotoxicity against human MDA-MB-468 cells by SRB assay; format: functional, cell-based; outline: as §2
FaDu [7] = assay: Cytotoxicity against human FaDu cells by SRB assay; format: functional, cell-based; outline: as §2
MCF7 = assay: Anticancer activity against human MCF7 cells assessed as growth inhibition at 100 microg/mL by SRB assay relative to control; format: functional; settings: read-out: GI; outline: as §1
FaDu [8] = assay: Anticancer activity against human FaDu cells assessed as growth inhibition at 100 microg/mL by SRB assay relative to control; format: functional; settings: read-out: GI; outline: as §1
A-375 = assay: Anticancer activity against human A-375 cells assessed as growth inhibition at 100 microg/mL by SRB assay relative to control; format: functional; settings: read-out: GI; outline: as §1

Poly [ADP-ribose] polymerase 1, sequence (P09874 whole entry): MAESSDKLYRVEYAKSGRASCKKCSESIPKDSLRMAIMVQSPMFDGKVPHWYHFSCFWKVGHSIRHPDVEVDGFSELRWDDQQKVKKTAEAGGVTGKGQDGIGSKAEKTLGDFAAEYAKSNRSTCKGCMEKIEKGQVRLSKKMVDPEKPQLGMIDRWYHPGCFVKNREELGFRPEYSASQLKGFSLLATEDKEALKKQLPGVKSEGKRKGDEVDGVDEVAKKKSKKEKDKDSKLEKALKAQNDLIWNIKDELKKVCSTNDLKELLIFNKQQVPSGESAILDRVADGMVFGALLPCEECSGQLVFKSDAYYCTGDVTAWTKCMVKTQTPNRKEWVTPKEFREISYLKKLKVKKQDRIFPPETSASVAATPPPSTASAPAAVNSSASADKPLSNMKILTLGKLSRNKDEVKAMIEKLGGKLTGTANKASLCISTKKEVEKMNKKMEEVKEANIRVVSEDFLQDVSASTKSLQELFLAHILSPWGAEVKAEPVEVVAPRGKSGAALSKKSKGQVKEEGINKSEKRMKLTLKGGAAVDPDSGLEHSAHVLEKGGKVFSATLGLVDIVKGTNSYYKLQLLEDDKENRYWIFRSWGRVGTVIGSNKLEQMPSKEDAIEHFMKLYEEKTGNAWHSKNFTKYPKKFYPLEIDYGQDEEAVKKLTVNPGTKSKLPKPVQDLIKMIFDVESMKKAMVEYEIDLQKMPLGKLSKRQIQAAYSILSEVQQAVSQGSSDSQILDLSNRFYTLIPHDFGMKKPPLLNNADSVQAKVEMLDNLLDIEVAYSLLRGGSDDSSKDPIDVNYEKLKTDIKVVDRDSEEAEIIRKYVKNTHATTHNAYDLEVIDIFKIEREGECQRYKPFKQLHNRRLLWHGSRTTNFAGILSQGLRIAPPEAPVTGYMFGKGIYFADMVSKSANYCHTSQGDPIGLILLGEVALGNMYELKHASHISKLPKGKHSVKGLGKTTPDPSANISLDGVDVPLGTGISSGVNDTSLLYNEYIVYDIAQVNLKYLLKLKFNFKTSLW

Compound | IC50 [1] | inhibition of growth at 100 µg/mL (A549) | inhibition of growth at 100 µg/mL (SK-BR-3) | IC50 (HNO 97 cell line [2]) | inhibition of growth at 100 µg/mL (HNO 97 cell line [3]) | inhibition of growth at 100 µg/mL (NCI-H460) | inhibition of growth at 100 µg/mL (HCT-116) | inhibition of growth at 100 µg/mL (HeLa) | inhibition of growth at 100 µg/mL (Huh-7) | Activity (MDA-MB-231) | inhibition at 100 microg/mL [4] | inhibition of growth at 100 µg/mL (MDA-MB-468 [5]) | IC50 (MDA-MB-468 [6]) | IC50 (FaDu [7]) | inhibition of growth at 100 µg/mL (MCF7) | inhibition of growth at 100 µg/mL (FaDu [8]) | inhibition of growth at 100 µg/mL (A-375)
O=c1[nH]nc2c3c(cccc13)Oc1ccc(CN3CCC(O)CC3)cc1-2 [E-7016] | 3 µM | – | – | – | – | – | – | – | – | – | – | – | – | – | – | – | –
Cc1ccc(C(=O)/C=C/c2ccc(Oc3ccc(Cl)nn3)cc2)cc1 | – | 74.1% | 70.6% | 15.7 µM | 84.8% | 72.4% | 78.5% | 72.4% | 75.4% | Active | 67.8% | 88% | 74.1 µM | 120 µM | 72.4% | 80.2% | 69.1%
O=C(/C=C/c1ccc(Oc2ccc(Cl)nn2)cc1)c1ccc(OCc2ccc(OC(F)(F)F)cc2)cc1 | – | 57.8% | 67.4% | 20.3 µM | 81% | 49.7% | 39.6% | 40.5% | 66.3% | – | 49.4% | 80.3% | 68.3 µM | 83.5 µM | 53.6% | 84.9% | 53%
COC1CCN(C(=O)c2cc(Cc3n[nH]c(=O)c4ccccc34)ccc2F)CC1 [AZD2461] | 0.002 µM | – | – | – | – | – | – | – | – | – | – | – | – | – | – | – | –
CC1(COc2ccc(/C=C3/SC(O)=NC3=O)cc2)CCCCC1 | 25 µM | – | – | – | – | – | – | – | – | – | – | – | – | – | – | – | –
COc1cc(O)ccc1C(=O)/C=C/c1ccc(O)cc1 | 1.92 µM | – | – | – | – | – | – | – | – | – | – | – | – | – | – | – | –
COc1cccc2c1C(=O)c1c(O)c3c(c(O)c1C2=O)C[C@@](O)(C(=O)CO)C[C@@H]3O[C@H]1C[C@H](N)[C@H](O)[C@H](C)O1 [DOXORUBICIN] | – | 66.7% | 71.1% | 7 µM | 84.5% | 75.5% | 82.9% | 73% | 69.6% | – | 52.9% | 94% | 6.8 µM | 14 µM | 75.6% | 84.5% | 84%
O=C1NC(=O)/C(=C\c2ccc(Oc3ccc(Cl)nn3)cc2)S1 | – | 57.8% | 63.8% | – | 40.3% | 23.8% | 55.8% | 15.3% | 52.9% | – | 56.9% | 73% | 108 µM | – | 49.9% | 65.2% | 34.2%
O=C(/C=C/c1ccc(Oc2ccc(Cl)nn2)cc1)c1ccc(O)cc1 | – | 73.8% | 68.2% | 31.2 µM | 79.3% | 68.3% | 76.4% | 73.2% | 72% | – | 61% | 79.2% | 116 µM | 122 µM | 68.5% | 85% | 59.2%
O=C(/C=C/c1ccc(Oc2ccc(Cl)nn2)cc1)c1ccc(OCc2ccc(F)c(Cl)c2)cc1 | – | 69.2% | 49.8% | 30.3 µM | 75.6% | 54.6% | 55% | 36.2% | 61.9% | – | 54% | 78.2% | 36.3 µM | – | 47.2% | 61.8% | 39%
COc1ccc(COc2ccc(C(=O)/C=C/c3ccc(Oc4ccc(Cl)nn4)cc3)cc2)cc1 | – | 72% | 60.8% | 40.2 µM | 82.4% | 44.8% | 44% | 40.4% | 69.3% | – | 53.5% | 88.4% | 93 µM | 95.2 µM | 60.6% | 75.5% | 59.3%
O=C(/C=C/c1ccc(Oc2ccc(Cl)nn2)cc1)c1ccc([N+](=O)[O-])cc1 | – | 75.1% | 74.8% | 28.8 µM | 88.6% | 64.2% | 55.1% | 63.9% | 72.1% | – | 65.6% | 91.9% | 36.7 µM | 60.2 µM | 72.9% | 82.7% | 62.2%
COc1ccc(C(=O)/C=C/c2ccc(Oc3ccc(Cl)nn3)cc2)cc1 | – | 77% | 66.7% | 54.5 µM | 69.1% | 63.1% | 62.7% | 58.4% | 71.4% | – | 53.5% | 85.6% | 112 µM | – | 62.1% | 68.2% | 52.6%
O=C(/C=C/c1ccc(Oc2ccc(Cl)nn2)cc1)c1ccccc1 | – | 66.4% | 70.5% | 16.9 µM | 85.3% | 55.9% | 39% | 51% | 74.8% | Active | 52.2% | 90.5% | 26.4 µM | 17.8 µM | 63% | 80.9% | 29.3%
O=C(/C=C/c1ccc(Oc2ccc(Cl)nn2)cc1)c1ccc(OCc2ccccc2)cc1 | – | 77.1% | 73.2% | 74.5 µM | 85.5% | 46.9% | 61.4% | 68.2% | 73.9% | – | 67.8% | 89.8% | 54.2 µM | 79 µM | 71.7% | 85.4% | 67.2%
